In ChEMBL document CHEMBL4732146, “Nitric oxide-donating and reactive oxygen species-responsive prochelators based on 8-hydroxyquinoline as anticancer agents” (Eur J Med Chem, 2021):
The source made the active and inactive calls. The calls are words filed in the database; no cut-off is given here.

Experiments:
[1] = system: A549; test: Cytotoxicity against human A549 cells assessed as reduction in cell viability measured after 48 hrs in presence of FeCl3 by MTT assay; type: functional, cell-based; settings: A549, 48 h
[2] = system: SW1990; test: Antitumor activity against human SW1990 cells xenografted in Balb/c nude mouse assessed as tumor size at 20 mg/kg, iv administered every 3 days measured after 21 days (reference value: 1.23 +/- 0.25 cm3); type: functional; settings: time 21 day
In short: (§1)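 Male BALB/c nude mice, 3–5 weeks old, given 1 × 10⁷ SW1990 cells subcutaneously; when tumors reached about 65 mm³, randomised to groups of eight. Saline vehicle control, dosing intravenously every three days. Tumor size monitored every two days for three weeks; tumors dissected at sacrifice on day 21, volume = d² × D/2 (d smallest, D largest diameter). Mean ± SD.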

[3] = system: MCF7; test: Cytotoxicity against human MCF7 cells assessed as reduction in cell viability measured after 48 hrs in presence of FeCl3 by MTT assay; type: functional, cell-based; settings: MCF7, 48 h
In short: (§2)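 Cells seeded 6 × 10⁴ per well, cultured 24 h at 37 °C under 5% CO₂, then exposed to compound for 48 h, with or without 50 µM CuCl₂ or FeCl₃ co-incubation. MTT added for 4 h at 37 °C, formazan dissolved in DMSO, A490 read. IC50 reported as mean (SD), n = 3.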

[4] = system: SW1990; test: Induction of apoptosis in human SW1990 cells at 12 uM measured after 24 hrs by Annexin V-FITC/propidium iodide staining based flow cytometry; type: functional, cell-based
In short: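 SW1990 cells seeded 5 × 10⁵ per well and grown 24 h, then treated 24 h at 8 or 12 µM. Optional 1 h pretreatment with 20 mM NAC or 50 µM carboxyl-PTIO before 12 µM treatment. Cells stained with annexin V-FITC 15 min and PI 5 min at room temperature in the dark, then analysed by flow cytometry. Mean ± SD, n = 3.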

[5] = system: HepG2; test: Cytotoxicity against human HepG2 cells assessed as reduction in cell viability measured after 48 hrs in presence of CuCl2 by MTT assay; type: functional, cell-based; settings: HepG2, 48 h; in short: as §2
[6] = system: MCF7; test: Cytotoxicity against human MCF7 cells assessed as reduction in cell viability measured after 48 hrs by MTT assay; type: functional, cell-based; settings: MCF7, 48 h; in short: as §2
[7] = system: HepG2; test: Cytotoxicity against human HepG2 cells assessed as reduction in cell viability measured after 48 hrs in presence of FeCl3 by MTT assay; type: functional, cell-based; settings: HepG2, 48 h; in short: as §2
[8] = system: A549; test: Cytotoxicity against human A549 cells assessed as reduction in cell viability measured after 48 hrs by MTT assay; type: functional, cell-based; settings: A549, 48 h
[9] = system: HeLa; test: Cytotoxicity against human HeLa cells assessed as reduction in cell viability measured after 48 hrs in presence of CuCl2 by MTT assay; type: functional, cell-based
[10] = Metal chelating activity assessed as compound-Cu2+ complex formation measured after 40 mins by calcein dye based fluorescence assay; settings: dose 10-50 µM
In short: (§3)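 Calcein (10 µM) in 50 mM HEPES was quenched by 10 µM CuCl₂ (or FeCl₃ for the Fe³⁺ arm). Chelator was added from DMSO stock to a final 10 or 50 µM and incubated 40 min at room temperature. Recovery rate was calculated from fluorescence (λex 485 / λem 520 nm); n = 3.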

[11] = system: HepG2; test: Cytotoxicity against human HepG2 cells assessed as reduction in cell viability measured after 48 hrs by MTT assay; type: functional, cell-based; settings: HepG2, 48 h; in short: as §2
[12] = system: HCT-116; test: Cytotoxicity against human HCT-116 cells assessed as reduction in cell viability measured after 48 hrs by MTT assay; type: functional, cell-based; settings: HCT-116, 48 h; in short: as §2
[13] = system: MCF7; test: Cytotoxicity against human MCF7 cells assessed as reduction in cell viability measured after 48 hrs in presence of CuCl2 by MTT assay; type: functional, cell-based; settings: MCF7, 48 h; in short: as §2
[14] = Cytotoxicity against human RWPE2 cells assessed as reduction in cell viability measured after 48 hrs by MTT assay; type: cell-based; settings: RWPE2, 48 h; in short: as §2
[15] = system: PC-3; test: Cytotoxicity against human PC-3 cells assessed as reduction in cell viability measured after 48 hrs by MTT assay; type: functional, cell-based; settings: PC-3, 48 h; in short: as §2
[16] = system: SW1990; test: Cytotoxicity against human SW1990 cells assessed as reduction in cell viability measured after 48 hrs in presence of CuCl2 by MTT assay; type: functional, cell-based; settings: SW1990, 48 h; in short: as §2
[17] = system: HCT-116; test: Cytotoxicity against human HCT-116 cells assessed as reduction in cell viability measured after 48 hrs in presence of CuCl2 by MTT assay; type: functional, cell-based; settings: HCT-116, 48 h; in short: as §2
[18] = Metal chelating activity assessed as compound-Fe3+ complex formation measured after 40 mins by calcein dye based fluorescence assay; settings: dose 10-50 µM; in short: as §3
[19] = system: HeLa; test: Cytotoxicity against human HeLa cells assessed as reduction in cell viability measured after 48 hrs in presence of FeCl3 by MTT assay; type: functional, cell-based
[20] = system: A549; test: Cytotoxicity against human A549 cells assessed as reduction in cell viability measured after 48 hrs in presence of CuCl2 by MTT assay; type: functional, cell-based; settings: A549, 48 h
[21] = system: PANC-1; test: Cytotoxicity against human PANC-1 cells assessed as reduction in cell viability at 20 uM measured after 48 hrs by MTT assay relative to control; type: functional
In short: (§4)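 MTT assay with 48 h compound exposure at 10 or 20 µM. Cells seeded 6 × 10⁴ per well and grown 24 h beforehand. MTT 4 h, DMSO solubilisation, A490 read. Percent cell death given as mean ± SD, n = 3.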

[22] = system: SW1990; test: Cytotoxicity against human SW1990 cells assessed as reduction in cell viability measured after 48 hrs by MTT assay; type: functional, cell-based; settings: SW1990, 48 h; in short: as §2
[23] = system: HCT-116; test: Cytotoxicity against human HCT-116 cells assessed as reduction in cell viability measured after 48 hrs in presence of FeCl3 by MTT assay; type: functional, cell-based; settings: HCT-116, 48 h; in short: as §2
[24] = system: PANC-1; test: Cytotoxicity against human PANC-1 cells assessed as reduction in cell viability measured after 48 hrs in presence of CuCl2 by MTT assay; type: functional, cell-based; settings: PANC-1, 48 h; in short: as §2
[25] = system: SW1990; test: Antitumor activity against human SW1990 cells xenografted in Balb/c nude mouse assessed as tumor growth inhibition at 20 mg/kg, iv administered every 3 days measured after 21 days relative to control; type: functional; settings: 504 h, time 21 day, read-out: TGI; in short: as §1
[26] = system: SW1990; test: Cytotoxicity against human SW1990 cells assessed as reduction in cell viability measured after 48 hrs in presence of FeCl3 by MTT assay; type: functional, cell-based; settings: SW1990, 48 h; in short: as §2
[27] = Cytotoxicity against human H6C7 cells assessed as reduction in cell viability measured after 48 hrs by MTT assay; type: cell-based; settings: H6C7, 48 h; in short: as §2
[28] = system: PANC-1; test: Cytotoxicity against human PANC-1 cells assessed as reduction in cell viability measured after 48 hrs by MTT assay; type: functional, cell-based; settings: PANC-1, 48 h; in short: as §2
[29] = system: PANC-1; test: Cytotoxicity against human PANC-1 cells assessed as reduction in cell viability measured after 48 hrs in presence of FeCl3 by MTT assay; type: functional, cell-based; settings: PANC-1, 48 h; in short: as §2
[30] = system: PC-3; test: Cytotoxicity against human PC-3 cells assessed as reduction in cell viability measured after 48 hrs in presence of CuCl2 by MTT assay; type: functional, cell-based; settings: PC-3, 48 h; in short: as §2
[31] = system: HeLa; test: Cytotoxicity against human HeLa cells assessed as reduction in cell viability measured after 48 hrs by MTT assay; type: functional, cell-based
[32] = system: PC-3; test: Cytotoxicity against human PC-3 cells assessed as reduction in cell viability measured after 48 hrs in presence of FeCl3 by MTT assay; type: functional, cell-based; settings: PC-3, 48 h; in short: as §2
[33] = Drug metabolism in human SW1990 cells assessed as nitric oxide release at 12 uM measured after 24 hrs by DAF-FM DA probe based flow cytometry; type: ADME, cell-based; settings: sw1990, 24 h
In short: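 SW1990 cells at 80% confluence loaded with 5 µM DAF-FM DA for 20 min at 37 °C, rinsed, then incubated with compound. Optional 1 h pretreatment with 50 µM carboxyl-PTIO before 12 µM treatment. Fluorescence read by flow cytometry (ex 495 / em 515 nm). Mean ± SD, n = 3.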

[34] = system: SW1990; test: Cytotoxicity against human SW1990 cells assessed as reduction in cell viability at 10 to 20 uM measured after 48 hrs by MTT assay; type: functional, cell-based; settings: dose 10-20 µM; in short: as §4
[35] = system: HepG2; test: Cytotoxicity against human HepG2 cells assessed as reduction in cell viability at 10 to 20 uM measured after 48 hrs by MTT assay; type: functional, cell-based; settings: dose 10-20 µM; in short: as §4
[36] = system: MCF7; test: Cytotoxicity against human MCF7 cells assessed as reduction in cell viability at 10 to 20 uM measured after 48 hrs by MTT assay; type: functional, cell-based; settings: dose 10-20 µM; in short: as §4
[37] = system: PANC-1; test: Cytotoxicity against human PANC-1 cells assessed as reduction in cell viability at 10 uM measured after 48 hrs by MTT assay; type: functional, cell-based; in short: as §4
[38] = Drug metabolism in human PANC-1 cells assessed as nitric oxide release at 10 uM measured after 8 hrs by Griess assay; type: ADME, cell-based; settings: panc-1, 8 h
In short: (§5)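 Cells exposed 8 h to 10 µM compound. Nitrite measured by Griess reagent kit at 540 nm against a NaNO₂ calibration curve. Mean ± SD, n = 3.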

[39] = Drug metabolism in human SW1990 cells assessed as nitric oxide release at 10 uM measured after 8 hrs by Griess assay; type: ADME, cell-based; settings: sw1990, 8 h; in short: as §5
[40] = system: A549; test: Cytotoxicity against human A549 cells assessed as reduction in cell viability at 10 to 20 uM measured after 48 hrs by MTT assay; type: functional, cell-based; settings: dose 10-20 µM
[41] = system: HeLa; test: Cytotoxicity against human HeLa cells assessed as reduction in cell viability at 10 to 20 uM measured after 48 hrs by MTT assay; type: functional, cell-based; settings: dose 10-20 µM

Oc1cccc2cccnc12 [OXYQUINOLINE]
IC50 [1]: 32.6 µM
Activity [2]: 0.68 cm3
IC50 [3]: > 50 µM
Activity [4]: Active
IC50 [5]: 32.1 µM
IC50 [6]: > 50 µM
IC50 [7]: > 50 µM
IC50 [8]: 31.2 µM
IC50 [9]: 35.6 µM
Activity [10]: Dose-dependent effect
IC50 [11]: > 50 µM
IC50 [12]: 21.1 µM
IC50 [13]: 21.1 µM
IC50 [14]: 25.6 µM
IC50 [15]: 32 µM
IC50 [16]: 10.2 µM
IC50 [17]: 7.25 µM
Activity [18]: Dose-dependent effect
IC50 [19]: > 50 µM
IC50 [20]: 6.58 µM
Activity [21]: 48%
IC50 [22]: 32.1 µM
IC50 [23]: 26.3 µM
IC50 [24]: 7.43 µM
inhibition in vivo at 20 mg/kg [25]: 44.7%
IC50 [26]: > 50 µM
IC50 [27]: 20.1 µM
IC50 [28]: 24.5 µM
IC50 [29]: 30.4 µM
IC50 [30]: 14.4 µM
IC50 [31]: > 50 µM
IC50 [32]: > 50 µM

O=C(NCCCOc1nonc1S(=O)(=O)c1ccccc1)c1ccc2cccc(OCc3ccc(B(O)O)cc3)c2n1
Activity [4]: Active
Drug metabolism [33]: Metabolite_Notdetected
Activity [34]: inactive

O=C(NCCCOc1no[n+]([O-])c1S(=O)(=O)c1ccccc1)c1ccc2cccc(O)c2n1
IC50 [1]: 17.9 µM
IC50 [3]: 18.2 µM
IC50 [5]: 6.32 µM
IC50 [6]: 13.4 µM
IC50 [7]: 22.4 µM
IC50 [8]: 13.8 µM
IC50 [9]: 9.56 µM
Activity [10]: Dose-dependent effect
Activity [35]: Active
IC50 [11]: 17.9 µM
IC50 [12]: 14.6 µM
IC50 [13]: 3.23 µM
IC50 [14]: 8.77 µM
IC50 [15]: 11.7 µM
Activity [36]: Active
IC50 [16]: 1.47 µM
Activity [37]: Active
IC50 [17]: 5.2 µM
Activity [18]: Dose-dependent effect
Drug metabolism [38]: Metabolite_Detected
IC50 [19]: 33.2 µM
Drug metabolism [39]: Metabolite_Detected
IC50 [20]: 4.68 µM
Activity [21]: 75.2%
Activity [40]: Active
IC50 [22]: 9.24 µM
IC50 [23]: 20.1 µM
IC50 [24]: 0.86 µM
IC50 [26]: 12.1 µM
IC50 [27]: 9.05 µM
Activity [41]: Active
IC50 [28]: 7.54 µM
IC50 [29]: 13.9 µM
IC50 [30]: 5.63 µM
IC50 [31]: 28.7 µM
IC50 [32]: 17.1 µM
